Results on eleven molecules are retold here after ChEMBL document CHEMBL1140198, “Studies on novel 4beta-[(4-substituted)-1,2,3-triazol-1-yl] podophyllotoxins as potential anticancer agents” (Eur J Med Chem, 2008).

Usually IC50 stands for the concentration needed to halve the response being measured. Lower therefore signals higher potency.

Holding throughout (assay type): functional, cell-based
For experiment [1], the system named is SF-295. The experiment can be described thus: Cytotoxicity against human SF295 cells by sulforhodamine B assay. A digest of the protocol: (§1)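 Log-phase cells seeded at 10⁴ cells/well and allowed to attach for 24 h at 37 °C, 5% CO₂. Then exposed to test samples over a 1:10 serial dilution series for 48 h under the same conditions, four replicate wells per condition. Fixed with 50% chilled TCA for 1 h at 4 °C, stained with sulforhodamine B, and the bound dye dissolved in Tris buffer.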
On the technique in general: Sulforhodamine B stains cellular protein and so reports cell mass.

Experiment [2] concerns HEp-2. Kind of experiment: Cytotoxicity against human HEP2 cells by sulforhodamine B assay. The method, boiled down: as §1
In experiment [3] the test system is A549. The experiment can be described thus: Cytotoxicity against human A549 cells by sulforhodamine B assay. A digest of the protocol:
as §1

Experiment [4] relates to HCT-15. Kind of experiment: Cytotoxicity against human HCT-15 cells by sulforhodamine B assay. The method, boiled down: as §1
For experiment [5], the system named is PC-3. Kind of experiment: Cytotoxicity against human PC-3 cells by sulforhodamine B assay. The method, boiled down:
as §1

A short description of experiment [6]: Cytotoxicity against human 502713 cells by sulforhodamine B assay. The method, boiled down: as §1
The test system of experiment [7] is DU-145. The experiment can be described thus: Cytotoxicity against human DU145 cells by sulforhodamine B assay. A digest of the protocol: as §1

With `COc1cc([C@@H]2c3cc4c(cc3[C@@H](n3cc(CNc5cccc(Cl)c5)nn3)[C@H]3COC(=O)[C@H]23)OCO4)cc(OC)c1OC`, the IC50 turned out to be 840 nM in experiment [1]; 1370 nM in experiment [2]; 4990 nM in experiment [3]; 340 nM in experiment [4]; 1180 nM in experiment [5]; 710 nM in experiment [6]. Besides, in experiment [7], the IC50 amounted to 930 nM.

As to `COc1cc([C@@H]2c3cc4c(cc3[C@@H](n3cc(CNc5ccccc5C)nn3)[C@H]3COC(=O)[C@H]23)OCO4)cc(OC)c1O`, the IC50 was 960 nM in experiment [1]; 1500 nM in experiment [2]; 5170 nM in experiment [3]; 140 nM in experiment [4]; 1530 nM in experiment [5]; 620 nM in experiment [6]. In addition, the midpoint of inhibition in experiment [7], the IC50, lay at 1190 nM.

Consider `COc1cc([C@@H]2c3cc4c(cc3[C@@H](n3cc(CNc5ccccc5)nn3)[C@H]3COC(=O)[C@H]23)OCO4)cc(OC)c1O`, for which the IC50 in experiment [1] came to 700 nM; in experiment [2], 2960 nM; in experiment [3] it was 7460 nM; in experiment [4], 400 nM; in experiment [5] it was 1030 nM; in experiment [6], 680 nM. The IC50 in experiment [7] was found to be 1090 nM.

For the molecule `COc1cc([C@@H]2c3cc4c(cc3[C@@H](n3cc(CNc5cccc([N+](=O)[O-])c5)nn3)[C@H]3COC(=O)[C@H]23)OCO4)cc(OC)c1OC`, the IC50 in experiment [1] is 680 nM; in experiment [2], 3650 nM; in experiment [3], 5780 nM; in experiment [4], 40 nM; in experiment [5], 740 nM; in experiment [6], 560 nM. This molecule also returned an IC50 in experiment [7] of 650 nM.

As to `COc1cc([C@@H]2c3cc4c(cc3[C@@H](n3cc(CNc5ccccc5)nn3)[C@H]3COC(=O)[C@H]23)OCO4)cc(OC)c1OC`, the IC50 amounted to 780 nM in experiment [1]; 4640 nM in experiment [2]; 6100 nM in experiment [3]; 140 nM in experiment [4]; 880 nM in experiment [5]; 610 nM in experiment [6]. The molecule also gave an IC50 in experiment [7] of 1120 nM.

Take `COc1cc([C@@H]2c3cc4c(cc3[C@@H](n3cc(CNc5ccccc5C)nn3)[C@H]3COC(=O)[C@H]23)OCO4)cc(OC)c1OC`: the half-inhibitory concentration (IC50) in experiment [1] came to 1940 nM; in experiment [2], 9140 nM; in experiment [3] it was 7880 nM; in experiment [4], 360 nM; in experiment [5], 1090 nM; in experiment [6], 780 nM. The half-inhibitory concentration (IC50) in experiment [7] is 1060 nM.

`COc1cc([C@@H]2c3cc4c(cc3[C@@H](n3cc(CNc5cccc([N+](=O)[O-])c5)nn3)[C@H]3COC(=O)[C@H]23)OCO4)cc(OC)c1O`: the half-maximal inhibitory concentration (IC50) in experiment [1] was 4200 nM; in experiment [2], 4100 nM; in experiment [3], 7430 nM; in experiment [4], 1550 nM; in experiment [5], 6630 nM; in experiment [6], 1190 nM. This molecule also returned an IC50 in experiment [7] of 4370 nM.

For the molecule `COc1cc([C@@H]2c3cc4c(cc3[C@@H](n3cc(CNc5cccc(Cl)c5)nn3)[C@H]3COC(=O)[C@H]23)OCO4)cc(OC)c1O`, the IC50 in experiment [1] was determined as 3110 nM; in experiment [2] it was 1220 nM; in experiment [3], 8630 nM; in experiment [4] it was 4220 nM; in experiment [5] it was 1370 nM; in experiment [6], 980 nM. This molecule displayed an IC50 in experiment [7] of 4160 nM.

On to `COc1cc([C@@H]2c3cc4c(cc3[C@@H](n3cc(CNc5ccccc5Cl)nn3)[C@H]3COC(=O)[C@H]23)OCO4)cc(OC)c1OC`, for which the IC50 is 1000 nM in experiment [1]; 1260 nM in experiment [2]; 9240 nM in experiment [3]; 1430 nM in experiment [4]; 3450 nM in experiment [5]; 1880 nM in experiment [6]. The same molecule returned an IC50 in experiment [7] of 3570 nM.

For the molecule `COc1cc([C@@H]2c3cc4c(cc3[C@@H](O[C@@H]3O[C@@H]5CO[C@@H](C)O[C@H]5[C@H](O)[C@H]3O)[C@H]3COC(=O)[C@H]23)OCO4)cc(OC)c1O` [ETOPOSIDE], the IC50 in experiment [1] turned out to be 13300 nM; in experiment [2], 2150 nM; in experiment [3] it was 5620 nM; in experiment [4], 1480 nM; in experiment [5], 17400 nM; in experiment [6], 2420 nM. In experiment [7], this molecule had an IC50 of 3850 nM.

Take `COc1cc([C@@H]2c3cc4c(cc3[C@H](O)[C@H]3COC(=O)[C@H]23)OCO4)cc(OC)c1OC` [PODOFILOX]: the IC50 in experiment [1] is 5690 nM; in experiment [2], 1420 nM; in experiment [3], 7630 nM; in experiment [4], 1000 nM; in experiment [5], 18900 nM; in experiment [6], 3880 nM. Also, in experiment [7], the IC50 was 2970 nM.
